Screening data (PubChem BioAssay)
MrgX1 PAM – allosterically activates human MrgX1 receptor signaling; B-score at 10 µM; AID 588675; Q96LB2; 0.63% of 310,000 active; MrgX1-HEK293, Fluo-4 calcium flux, FDSS; active compounds read high;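 active = plate-corrected calcium response at least 3 library SD above typical, normal starting fluorescence, not activating the receptor alone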;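 note: compound read alongside a low EC10 to EC30 dose of BAM8-22 agonist; peak minus trough fluorescence over baseline measured at the second addition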
Target sequence (Q96LB2 whole entry, looked up): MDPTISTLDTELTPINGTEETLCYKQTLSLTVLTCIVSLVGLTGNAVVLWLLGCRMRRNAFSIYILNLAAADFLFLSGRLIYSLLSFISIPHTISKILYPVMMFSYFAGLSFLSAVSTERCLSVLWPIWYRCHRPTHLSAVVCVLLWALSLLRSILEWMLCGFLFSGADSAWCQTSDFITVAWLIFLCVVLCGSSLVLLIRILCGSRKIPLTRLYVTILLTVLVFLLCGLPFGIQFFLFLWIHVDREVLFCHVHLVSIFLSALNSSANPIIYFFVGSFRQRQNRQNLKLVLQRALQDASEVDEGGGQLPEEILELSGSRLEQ
MrgX1 antagonist – antagonists of human MrgX1 receptor; 1.3% of 310,000 active; Q96LB2; B-score at 10 µM; MRGX1-HEK293 calcium flux, Fluo-4, BAM8-22 antagonism; active compounds read low;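 active = calcium-response B-score plate-corrected more than 3 library SD below zero, starting fluorescence within 5 deviations, no agonist response on first addition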;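 note: peak minus trough fluorescence over baseline after final BAM8-22 challenge near maximal dose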
RGS4 inh – human RGS4 inhibition; P49798; HEK293 M3R/RGS4 inducible, Fluo-4 calcium flux; active compounds read high; triggered by carbachol at its EC20; B-score at 10 µM; 0.45% of 310,000 active;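 active = B-score, a plate-corrected calcium signal, over three deviations above library mean, with baseline fluorescence within five deviations of library mean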;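 note: RGS4 expression induced by doxycycline in cells with stable M3 receptor; B-score is computed from the integrated fluorescence ratio over baseline after carbachol; higher B-score means a larger calcium signal and so more RGS4 inhibition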
Target sequence (P49798 whole entry, looked up): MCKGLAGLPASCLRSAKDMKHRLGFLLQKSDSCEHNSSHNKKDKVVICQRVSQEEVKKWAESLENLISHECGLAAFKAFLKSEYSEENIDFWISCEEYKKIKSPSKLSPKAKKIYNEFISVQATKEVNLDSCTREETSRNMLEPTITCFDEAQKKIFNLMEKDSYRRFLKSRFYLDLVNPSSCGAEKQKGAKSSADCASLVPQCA
RGS4 act – potentiators or activators of RGS4 | HEK293 M3R/inducible RGS4, carbachol calcium flux Fluo4; active compounds read low | B-score at 10 µM | 0.92% of 310,000 active;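 active = B-score of the integrated calcium signal more than 4 SD below the library mean, with starting fluorescence not abnormally high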;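 note: negative B-score means reduced calcium response which marks RGS4 activation or potentiation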
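Assay system: Inducible-RGS4 HEK293 cells carrying M3 receptor | Schedule: Compound preincubation 20 min at room temperature before agonist | Signal: Kinetic calcium fluorescence imaging with Fluo4-AM dye, 2 µM | Read-out basis: B score from integrated fluorescence ratio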
MrgX1 ag – activates human MrgX1 receptor signaling; AID 588627; B-score at 10 µM; 0.44% of 310,000 active; MrgX1-HEK293 cells, Fluo-4 calcium fluorescence, agonist mode; active compounds read high;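 active = calcium response B-score plate-corrected fluorescence ratio at least 3 library SD, with starting fluorescence B-score inside 5 SD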
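Test system: HEK293 cells stably expressing human MrgX1 receptor; Input: fifteen thousand cells per well; Dosing: compound delivered in addition one of three; Schedule: overnight seeding, then 1 h dark dye loading; Technique: Fluo-4 NW calcium fluorescence; Measure: B-scored fluorescence response ratio; Controls: positive and negative controls per plate.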
RGS4 inh valid – RGS4 inhibitor validation; calcium response, % at 10 µM; AID 492999; shares compounds with RGS4 inh; 65% of 1,700 active; HEK293 M3R/RGS4, carbachol calcium Fluo-4 fluorescence; carbachol added at its EC20; 0 = buffer wells, 100 = carbachol control;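 active = duplicate-averaged calcium response above the buffer-only control mean plus 5 SD of those controls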;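 note: integrated fluorescence ratio F max minus min over baseline F0; higher response in RGS4-induced cells means RGS4 inhibition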
RGS4 uninduced – counter-screen for RGS4 inhibitors: effect in non-induced cells | activity (percent), % at 10 µM | shares compounds with RGS4 inh | HEK293 M3R non-induced, carbachol calcium Fluo-4; submaximal (EC20) carbachol stimulus; buffer wells 0%, carbachol control wells 100% | 20% of 1,900 active; call rule not given here;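 note: RGS4 induction absent so cells express M3R without RGS4; higher means more calcium signal and flags a non-specific hit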
M3R basal Ca ctr – second counter-screen for RGS4 inhibitors: non-induced cells without carbachol | shares compounds with RGS4 inh | HEK293 M3R/RGS4 non-induced, Fluo-4 calcium, no carbachol; normalised: buffer wells 0%, carbachol wells 100% | calcium response (agonist-mode artifact), % at 10 µM | 22% of 1,900 active | AID 493001;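 active = duplicate-averaged calcium rise in uninduced cells above buffer wells' mean plus 5 SD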
Starred values were filed as active, the others as inactive; i = inactive; . = no result shown. Only some compounds are listed: those with a hit (about 3.5% of all), similar ones and a draw of the others.

SMILES	MrgX1 PAM	MrgX1 antagonist	RGS4 inh	RGS4 act	MrgX1 ag	RGS4 inh valid	RGS4 uninduced	M3R basal Ca ctr
Cc1ccc(CN2C(=O)C3CCCN3c3ccc(C#N)cc32)cc1 (stereo not drawn)	i	i	i	i	i	.	.	.
CCOCCCNC(=O)/C(C#N)=C/c1ccc([N+](=O)[O-])o1	8.41*	i	8.07*	i	i	31.0%*	i	i
COc1cccc(C(=O)O/N=C(\N)Cc2ccc(Cl)cc2)c1	i	i	8.75*	i	i	7.5%*	i	i
COc1ccc(-c2cc(CNS(=O)(=O)c3ccc(F)cc3)on2)cc1	i	i	i	i	i	.	.	.
COc1ccc(OC)c(CN2CCN(C(=O)c3cccc(S(=O)(=O)Nc4ccccc4OC)c3)CC2)c1	i	i	i	i	i	.	.	.
O=[N+]([O-])c1ccc(N2CCN(CCO)CC2)cc1Sc1nc2ccccc2[nH]1	i	i	i	i	i	.	.	.
CCN(CC(=O)Nc1ccc2c(c1)OCCO2)C(=O)/C=C/c1ccccc1	i	i	i	i	i	.	.	.
COc1ccc(-c2[nH]ncc2-c2csc(C)n2)c(O)c1	i	i	i	i	i	.	.	.
O=c1[nH][nH]c(-c2ccccc2O)c1C(C[N+](=O)[O-])c1ccc(Cl)cc1Cl (stereo not drawn)	i	i	6.24*	i	i	i	i	i
Cc1ccc(C)c(S(=O)(=O)N2CCCC2CNC(=O)C(=O)NCCc2ccco2)c1 (stereo not drawn)	i	i	i	i	i	.	.	.
C(=N\Nc1nc(-c2ccccc2)cs1)/c1cccnc1	i	i	i	i	i	i	i	i
Cc1ccc2[nH]c3c(c2c1)CN(C(=O)CN1c2ccc(F)cc2CCC1C)CC3 (stereo not drawn)	i	i	8.97*	i	i	23.0%*	i	i
N#CC1=C2N=C(N)c3ccccc3N2C2=C(C(=O)CCC2)C1c1ccc(Cl)cc1 (stereo not drawn)	i	i	7.51*	i	i	19.5%*	28.5%*	24.5%*
CCOCCCNC(=O)CN1C(=O)COc2ccc(S(=O)(=O)N3CCC(C)CC3)cc21	i	i	i	i	i	i	i	i
Cc1ccc(Cn2cccc2/C=C2/C(=N)N3C=CSC3=NC2=O)cc1	i	i	i	i	i	i	i	i
CC1C/C(=C/c2ccncc2)C(=O)/C(=C/c2ccncc2)C1 (stereo not drawn)	7.95*	i	28.3*	i	i	120.5%*	i	7.5%*
O=C(CCNS(=O)(=O)c1ccc(Br)cc1)NCc1ccc(Cl)cc1	i	i	i	i	i	.	.	.
Cc1cccc(N2C(=O)N3[C@@H]4c5ccccc5OC[C@@H]4[C@@H](c4ccccc4)[C@]3(C)C2=O)c1	i	i	i	i	i	i	i	i
CS(=O)(=O)N(CCc1ccccc1)CC(=O)N1CCc2ccccc2C1	i	i	i	i	i	.	.	.
Cc1cc(Nc2cccc(F)c2)nc(-c2ccccc2O)n1	i	i	i	i	i	.	.	.
CCC1(CC)Cc2ccccc2-c2nc(NCCO)[nH]c(=O)c21	i	i	25.7*	i	i	101.0%*	83.5%*	i
Cc1ccc2[nH]c3c(c2c1)CN(C(=O)CN1CCN(c2cccc(C)c2C)CC1)CC3	i	i	i	i	i	.	.	.
COc1ccc2cc(CN(CCc3ccccc3)Cc3nnnn3Cc3ccco3)c(=O)[nH]c2c1	i	i	i	i	i	.	.	.
COc1ccc(C2=NN(CN3C(=O)C(=O)c4ccccc43)C(c3ccc(Br)cc3)C2)cc1 (stereo not drawn)	i	i	11.3*	i	i	38.5%*	42.5%*	i
COC(=O)C1SCC2C(=O)N(Cc3ccc(Cl)c(Cl)c3)CC(=O)N21 (stereo not drawn)	i	i	i	i	i	.	.	.
SMILES	MrgX1 PAM	MrgX1 antagonist	RGS4 inh	RGS4 act	MrgX1 ag	RGS4 inh valid	RGS4 uninduced	M3R basal Ca ctr
O=C1c2[nH]nc(-c3ccccc3O)c2C(c2ccccc2)N1Cc1ccco1 (stereo not drawn)	i	i	11.7*	i	i	6.0%*	i	i
COc1ccc(/C=C2/C(=O)N(c3ccccc3)N=C2C)cc1OC	i	i	i	i	i	i	i	i
COC(=O)C1=C(CS(=O)(=O)c2ccc(Cl)cc2)NC(=O)NC1c1ccc(O)c(OC)c1 (stereo not drawn)	i	i	i	i	i	i	i	i
Cc1cc2c3c(c1)C(C)CC(C)(C)N3C(=O)C2=O (stereo not drawn)	i	i	i	i	i	.	.	.
Cc1cc2cc(C)c(NCCNC(=O)c3cccc(F)c3)nc2cc1C	i	i	5.3*	i	i	i	i	i
C=C(C)C1(O)OC(=O)C=C1OC (stereo not drawn)	i	i	7.84*	i	i	9.0%*	i	i
CN1CC(=O)N/C1=N\C(=O)Nc1ccc2c(c1)N(C)C(=O)CS2	i	i	i	i	i	.	.	.
Nc1nc(Nc2cccc(F)c2)nc(NCc2ccco2)c1[N+](=O)[O-]	i	i	i	i	i	i	i	i
CN(Cc1ccccn1)C(=O)CC1C(=O)NCCN1Cc1ccc(F)cc1Cl (stereo not drawn)	i	i	i	i	i	i	i	13.5%*
COCCCN1C(=O)c2[nH]nc(-c3ccccc3O)c2C1c1cccc(Cl)c1 (stereo not drawn)	i	i	i	i	i	.	.	.
Cc1cc(-c2cc(-c3ccc(Cl)cc3)nc(N)c2C#N)co1	i	i	9.79*	i	i	5.0%*	i	i
CCOc1ccc(NCc2nnc(SCc3ccc(Cl)cc3)n2-c2ccccc2)cc1	i	i	i	i	i	.	i	i
CCCCNC(=O)COC(=O)c1ccc(NS(=O)(=O)c2ccc3c(c2)OCCO3)cc1	i	i	i	i	i	.	.	.
C[C@]12C(=O)N(c3cccc(Cl)c3)C(=O)N1[C@H]1c3ccccc3OC[C@@H]1[C@H]2c1ccccc1	i	-5.97*	5.96*	i	i	16.0%*	i	i
COc1cc2c(cc1OC)C(CSc1ccccc1C(=O)O)=NC(C)(C)C2	i	i	5.56*	i	i	9.5%*	i	i
COc1ccc(C=C(C(C)=O)C(C)=O)cc1OC	i	i	17.9*	i	i	27.5%*	44.5%*	i
